Calls of active or inactive are those of the source. The calls are words filed in the database; no cut-off is given here.
Columns and labels:
Bel-7402 [1] = assay: Induction of apoptosis in human Bel7402 cells assessed as early apoptotic cells at 0.125 uM after 72 hrs by Annexin V-FITC/propidium iodide staining based flow cytometry (reference value: 1.65%); type: functional
Bel-7402 [2] = assay: Induction of mitochondrial membrane depolarization in human Bel7402 cells assessed as cell with intact mitochondrial membrane potential at 0.125 uM after 24 to 48 hrs by JC-1 staining based flow cytometric analysis (reference value: 98.83%); type: functional
[3] = Selectivity index, ratio of IC50 for human LO2 cells to IC50 for human Bel7402 cells; type: toxicity; details: LO2 cells versus Bel7402 cells, read-out: Ratio IC50
Procedure, shortened: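 Selectivity index = IC50(L-O2)/IC50(Bel-7402), both IC50s from the 72 h MTT assay (mean of three independent experiments).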

Bel-7402 [4] = assay: Induction of mitochondrial membrane depolarization in human Bel7402 cells after 24 to 48 hrs by JC1 staining based flow cytometric analysis; type: functional, cell-based
Bel-7402 [5] = assay: Induction of apoptosis in human Bel7402 cells assessed as early apoptotic cells at 0.25 uM after 72 hrs by Annexin V-FITC/propidium iodide staining based flow cytometry (reference value: 1.65%); type: functional
Bel-7402 [6] = assay: Induction of cyto-c accumulation in human Bel7402 cells cytosol at 0.125 to 0.5 uM after 72 hrs by Western blot analysis; type: functional, cell-based
Procedure, shortened: (§1)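 Bel-7402 cells were treated for 72 h at the indicated concentrations (0.125–0.5 µM) and lysed. Lysates were cleared at 14,000 g for 10 min at 4 °C, and 25 µg protein per lane was run on 10% SDS-PAGE and transferred to nitrocellulose. Membranes were blocked in 5% milk, probed overnight at 4 °C with monoclonal antibodies, and detected by ECL. Densitometry was normalized to GAPDH.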

Bel7402/5-FU = assay: Antiproliferative activity against human Bel7402/5-FU cells after 72 hrs by MTT assay; type: functional, cell-based
Procedure, shortened: (§2)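 Cells pre-incubated 24 h at 37 °C in humidified 5% CO2, then exposed to compounds for 72 h. MTT (5 mg/mL) was added for 4 h, formazan was dissolved in DMSO, and OD was read at 570 nm. Vehicle control was 0.1% DMSO. IC50 was calculated from inhibition ratios as the mean ± SD of three independent experiments.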

Bel-7402 [7] = assay: Induction of apoptosis in human Bel7402 cells assessed as late apoptotic cells at 0.25 uM after 72 hrs by Annexin V-FITC/propidium iodide staining based flow cytometry (reference value: 2.82%); type: functional
Bel-7402 [8] = assay: Downregulation of Bcl-2 level in human Bel7402 cells after 72 hrs by Western blot analysis; type: functional, cell-based; procedure, shortened: as §1
Bel-7402 [9] = assay: Cell cycle arrest in human Bel7402 cells assessed as accumulation at S phase at 0.25 uM after 72 hrs by propidium iodide staining-based flow cytometric method (reference value: 37.02%); type: functional
Bel-7402 [10] = assay: Induction of apoptosis in human Bel7402 cells assessed as viable cells at 0.5 uM after 72 hrs by Annexin V-FITC/propidium iodide staining based flow cytometry (reference value: 82.48%); type: functional; details: Bel-7402, 72 h, read-out: Activity
Bel-7402 [11] = assay: Induction of apoptosis in human Bel7402 cells assessed as chromatin condensation at 0.125 to 0.25 uM after 48 hrs by Hoechst 33258 staining based fluorescent microscopic method; type: functional, cell-based
Procedure, shortened: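 Bel-7402 cells were seeded and grown 24 h, treated at 0.125, 0.25 and 0.5 µM for 48 h, then harvested by mild trypsinization and washed in PBS. They were stained with Hoechst 33258 for 15 min at room temperature in the dark and examined by fluorescence microscopy with a DAPI filter. Untreated cells served as control.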

Bel-7402 [12] = assay: Upregulation of caspase-9 level in human Bel7402 cells at 0.125 to 0.5 uM after 72 hrs by Western blot analysis; type: functional, cell-based; procedure, shortened: as §1
Bel-7402 [13] = assay: Induction of mitochondrial membrane depolarization in human Bel7402 cells assessed as cells with mitochondrial membrane potential loss at 0.25 uM after 24 to 48 hrs by JC-1 staining based flow cytometric analysis (reference value: 6.17%); type: functional
Bel-7402 [14] = assay: Upregulation of p53 level in human Bel7402 cells after 72 hrs by Western blot analysis; type: functional, cell-based; procedure, shortened: as §1
Bel-7402 [15] = assay: Cell cycle arrest in human Bel7402 cells assessed as accumulation at G2/M phase at 0.125 uM after 72 hrs by propidium iodide staining-based flow cytometric method (reference value: 23.71%); type: functional
HL-60 = assay: Antiproliferative activity against human HL60 cells after 72 hrs by MTT assay; type: functional, cell-based; details: HL-60, 72 h; procedure, shortened: as §2

Compound: C[C@H]1CCC/C=C/[C@@H]2C[C@H](O)C[C@H]2[C@H](OC(=O)c2ccc(N(CCCl)CCCl)cc2)/C=C/C(=O)O1
- Activity (Bel-7402 [1]): 10.49%
- Activity (Bel-7402 [2]): 83.63%
- selectivity ratio [3]: 38.9
- Activity (Bel-7402 [4]): Dose-dependent effect
- Activity (Bel-7402 [5]): 22.69%
- Activity (Bel-7402 [6]): Active
- IC50 (Bel7402/5-FU): 840 nM
- Activity (Bel-7402 [7]): 11.26%
- Activity (Bel-7402 [8]): Dose-dependent effect
- Activity (Bel-7402 [9]): 32.48%
- viability at 0.5 µM (Bel-7402 [10]): 38.5%
- Activity (Bel-7402 [11]): Active
- Activity (Bel-7402 [12]): Active
- Activity (Bel-7402 [13]): 29.5%
- Activity (Bel-7402 [14]): Dose-dependent effect
- Activity (Bel-7402 [15]): 19.92%
- IC50 (HL-60): 4.48 µM

Reference: ChEMBL document CHEMBL4196069 (Eur J Med Chem, 2018)
